From ChEMBL document CHEMBL4765236, “Insights into the Antimicrobial Activity and Cytotoxicity of Engineered α-Helical Peptide Amphiphiles” (J Med Chem, 2016)
Active and inactive are the calls of the source. No cut-off for these calls is given here.

Key:
[1] = Therapeutic index, ratio of MHC10 for human RBC to geometric mean of peptide MIC for Staphylococcus aureus ATCC 29213; format: toxicity; details: human red blood cells (RBC), pooled result: one value given for 9 cell lines, strains, targets or settings, read-out: TI
Summary of the method: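 Therapeutic index = MHC (peptide concentration giving 10% hemolysis of human RBCs, 1 h, 37 °C, A540) divided by geometric mean of MICs from broth microdilution (10^5 CFU/mL in MHB, 37 °C, 18-24 h, OD492).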

Escherichia coli [2] = assay: Antibacterial activity against Escherichia coli O157:H7 CICC 21530 assessed as bacterial growth inhibition incubated for 18 to 24 hrs by microtiter broth dilution method; format: functional; details: time 18-24 hrs
Summary of the method: (§1)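 Log-phase bacteria grown at 37 °C in MHB, diluted to 10^5 CFU/mL, mixed 1:1 with serial peptide dilutions (peptide diluted in 0.01% acetic acid, 0.2% BSA); 37 °C for 18-24 h. MIC read by OD492 as lowest concentration giving no growth; mean of 3-5 independent experiments.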

Salmonella paratyphi [3] = assay: Antibacterial activity against Salmonella paratyphi A CICC 20501 assessed as bacterial growth inhibition incubated for 18 to 24 hrs by microtiter broth dilution method; format: functional, Salmonella enterica subsp. enterica serovar Paratyphi A; details: Salmonella enterica, time 18-24 hrs; summary of the method: as §1
Shigella flexneri = assay: Antibacterial activity against Shigella flexneri CMCC 51571 assessed as bacterial growth inhibition incubated for 18 to 24 hrs by microtiter broth dilution method; format: functional; details: time 18-24 hrs
Summary of the method: (§2)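 Log-phase cells (grown overnight at 37 °C, subcultured in MHB) diluted to 10^5 CFU/mL in MHB and mixed 1:1 with serial peptide dilutions prepared in 0.01% acetic acid/0.2% BSA. Incubated 37 °C for 18-24 h. MIC is the lowest concentration giving no growth by OD492. Reported as the average of 3-5 independent experiments.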

Cell membrane [4] = assay: Induction of outer membrane permeabilization in Escherichia coli O157:H7 CICC 21530 assessed as increase in fluorescence intensity by NPN-dye based fluorescence assay; format: subcellular; details: dose 0.625-7.5 µM
Staphylococcus aureus [5] = assay: Antibacterial activity against Staphylococcus aureus ATCC 29213 assessed as bacterial growth inhibition incubated for 18 to 24 hrs by microtiter broth dilution method; format: functional; details: time 18-24 hrs; summary of the method: as §2
Salmonella enterica = assay: Antibacterial activity against Salmonella choleraesuis ATCC 13312 assessed as bacterial growth inhibition incubated for 18 to 24 hrs by broth dilution method; format: functional; details: time 18-24 hrs; summary of the method: as §1
Staphylococcus aureus [6] = assay: Bactericidal activity against Staphylococcus aureus ATCC 29213 assessed as bacterial killing at 1 times MIC by time kill assay; format: functional, organism-based; details: time 1085.0 min, TDE = time-dependent effect
Summary of the method: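 Log-phase S. aureus 29213 exposed to peptide at 1 × MIC in 10 mM PBS pH 7.4 at 37 °C for 0-90 min. Aliquots taken at fixed intervals, diluted and plated on nutrient agar, and colonies counted after 18 h at 37 °C. Average of three independent assays.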

Salmonella paratyphi [7] = assay: Antibacterial activity against Salmonella paratyphi C CICC 21512 assessed as bacterial growth inhibition incubated for 18 to 24 hrs by microtiter broth dilution method; format: functional; details: Salmonella enterica, time 18-24 hrs; summary of the method: as §1
Escherichia coli [8] = assay: Antibacterial activity against Escherichia coli ATCC 25922 assessed as bacterial growth inhibition incubated for 18 to 24 hrs by microtiter broth dilution method; format: functional; details: time 18-24 hrs; summary of the method: as §2
Escherichia coli [9] = assay: Antibacterial activity against Escherichia coli O157:H7 CICC 21530 assessed as bacterial growth inhibition incubated for 18 to 24 hrs in presence of 150 mM NaCl by microtiter broth dilution method (reference value: 0.85 to > 71.5 uM); format: functional; details: time 18-24 hrs
RAW264.7 = assay: Cytotoxicity against mouse RAW264.7 cells assessed as increase in cell viability at 64 uM incubated for 24 hrs by MTT assay relative to control; format: cell-based; details: raw264.7, 24 h
Summary of the method: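 RAW264.7 macrophages were grown in DMEM with 10% FBS, 2 mM glutamine and penicillin/streptomycin at 37 °C in 5% CO2. Cells seeded at 1.0-2.0 × 10^4 per well and treated with peptide (final 0.25-64 µM) for 24 h at 37 °C. MTT at 0.5 mg/mL added for 4 h, formazan dissolved in DMSO, read at 570 nm.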

Candida albicans = assay: Antifungal activity against Candida albicans ATCC 10231 assessed as fungal growth inhibition incubated for 18 to 24 hrs by microtiter broth dilution method; format: functional; details: time 18-24 hrs; summary of the method: as §2
Cell membrane [10] = assay: Induction of cell membrane depolarization in Escherichia coli O157:H7 CICC 21530 assessed as increase in fluorescence intensity at 0.5 to 2 times MIC preincubated for 90 mins followed by KCl addition and measured after 15 to 30 mins by DiSC3-5 staining based fluorescence spectroscopic technique; format: subcellular; details: time 105-120 min
Escherichia coli [11] = assay: Antibacterial activity against Escherichia coli O157:H7 CICC 21530 assessed as bacterial growth inhibition incubated for 18 to 24 hrs in presence of 1 mM MgCl2 by microtiter broth dilution method (reference value: 0.85 to > 71.5 uM); format: functional; details: time 18-24 hrs
Bacillus cereus = assay: Antibacterial activity against Bacillus cereus CMCC 63301 assessed as bacterial growth inhibition incubated for 18 to 24 hrs by microtiter broth dilution method; format: functional; details: time 18-24 hrs; summary of the method: as §2
Salmonella typhimurium = assay: Antibacterial activity against Salmonella typhimurium CMCC 51005 assessed as bacterial growth inhibition incubated for 18 to 24 hrs by microtiter broth dilution method; format: functional, Salmonella enterica subsp. enterica serovar Typhimurium; details: Salmonella enterica, time 18-24 hrs; summary of the method: as §2
Salmonella enteritidis = assay: Antibacterial activity against Salmonella enteritidis CICC 21527 assessed as bacterial growth inhibition incubated for 18 to 24 hrs by microtiter broth dilution method; format: functional, Salmonella enterica subsp. enterica serovar Enteritidis; details: Salmonella enterica, time 18-24 hrs; summary of the method: as §2
Staphylococcus aureus [12] = assay: Antibacterial activity against Staphylococcus aureus GIM 1.160 assessed as bacterial growth inhibition incubated for 18 to 24 hrs by microtiter broth dilution method; format: functional; details: time 18-24 hrs; summary of the method: as §2
Bacillus pumilus = assay: Antibacterial activity against Bacillus pumilus CMCC 63202 assessed as bacterial growth inhibition incubated for 18 to 24 hrs by microtiter broth dilution method; format: functional; details: time 18-24 hrs; summary of the method: as §2
Staphylococcus aureus [13] = assay: Antibacterial activity against Staphylococcus aureus ATCC 29213 assessed as bacterial growth inhibition incubated for 18 to 24 hrs in presence of 6 mM NH4Cl by microtiter broth dilution method (reference value: 0.43 to > 71.5 uM); format: functional; details: time 18-24 hrs
Staphylococcus aureus [14] = assay: Antibacterial activity against Staphylococcus aureus ATCC 29213 assessed as bacterial growth inhibition incubated for 18 to 24 hrs in presence of 4.5 mM KCl by microtiter broth dilution method (reference value: 0.43 to > 71.5 uM); format: functional; details: time 18-24 hrs

Row | Substance | selectivity ratio [1] | MIC (Escherichia coli [2]) [µM] | MIC (Salmonella paratyphi [3]) [µM] | MIC (Shigella flexneri) [µM] | Activity (Cell membrane [4]) | MIC (Staphylococcus aureus [5]) [µM] | MIC (Salmonella enterica) [µM] | Activity (Staphylococcus aureus [6]) | MIC (Salmonella paratyphi [7]) [µM] | MIC (Escherichia coli [8]) [µM] | MIC (Escherichia coli [9]) [µM] | Activity (RAW264.7) [%] | MIC (Candida albicans) [µM] | Activity (Cell membrane [10]) | MIC (Escherichia coli [11]) [µM] | MIC (Bacillus cereus) [µM] | MIC (Salmonella typhimurium) [µM] | MIC (Salmonella enteritidis) [µM] | MIC (Staphylococcus aureus [12]) [µM] | MIC (Bacillus pumilus) [µM] | further results
1 | H-WGRAFRRGVRRLARGGRR-NH2 | 8 | 3.67 | 7.33 | 7.33 | Dose-dependent effect | 14.7 | 14.7 | Tde | 7.33 | 14.7 | 14.7 | 74.8 | 29.3 | Active | 3.67 | 14.7 | > 58.6 | > 58.6 | 7.33 | > 58.6 | MIC (Staphylococcus aureus [13]): 7.33 µM; MIC (Staphylococcus aureus [14]): 7.33 µM
2 | H-WGRAFRRLVRRLARGLRR-NH2 | 11.8 | 6.97 | 3.49 | 3.49 | Dose-dependent effect | 3.49 | 13.9 | Tde | 3.49 | 27.9 | 13.9 | 64.79 | 13.9 | Active | 6.97 | 55.8 | 13.9 | > 55.8 | 1.74 | 55.8 | MIC (Staphylococcus aureus [13]): 1.74 µM; MIC (Staphylococcus aureus [14]): 0.87 µM
3 | H-WGRAFSAGVHRLANGGNG-NH2 | 1.08 | > 70.1 | > 70.1 | > 70.1 | Dose-dependent effect | > 70.1 | > 70.1 | Tde | > 70.1 | > 70.1 | > 70.1 | 77.58 | > 70.1 | Active | > 70.1 | > 70.1 | > 70.1 | > 70.1 | 70.1 | > 70.1 | MIC (Staphylococcus aureus [13]): > 70.1 µM; MIC (Staphylococcus aureus [14]): > 70.1 µM
4 | H-WGRAFSAGVHRLARGGRG-NH2 | 1.26 | 16.8 | 33.5 | > 67 | Dose-dependent effect | > 67 | 33.5 | Tde | > 67 | > 67 | > 67 | 87.22 | > 67 | Active | 67 | > 67 | > 67 | > 67 | > 67 | > 67 | MIC (Staphylococcus aureus [13]): > 67 µM; MIC (Staphylococcus aureus [14]): > 67 µM
5 | H-WGRAFSRGVRRLARGGRG-NH2 | 2.16 | 7.94 | 15.9 | 15.9 | Dose-dependent effect | 31.8 | 15.9 | Tde | 15.9 | 31.8 | 15.9 | 85.48 | > 63.5 | Active | 7.94 | > 63.5 | > 63.5 | > 63.5 | 15.9 | > 63.5 | MIC (Staphylococcus aureus [13]): > 63.5 µM; MIC (Staphylococcus aureus [14]): > 63.5 µM
6 | H-WLRAFRRLVRRLARLLRR-NH2 | 5.88 | 3.32 | 6.65 | 1.66 | Dose-dependent effect | 6.65 | 13.3 | Tde | 6.65 | 13.3 | > 53.2 | 48.25 | 26.6 | Active | > 53.2 | 53.2 | > 53.2 | > 53.2 | 1.66 | 26.6 | MIC (Staphylococcus aureus [13]): 1.66 µM; MIC (Staphylococcus aureus [14]): 1.66 µM
